# In ChEMBL document CHEMBL3861960, “Leoligin, the Major Lignan from Edelweiss (Leontopodium nivale subsp. alpinum), Promotes Cholesterol Efflux from THP-1 Macrophages” (J Nat Prod, 2016):
# Active and inactive are the calls of the source. The rule behind the calls is not given here.
# Columns and labels:
# [1] = Upregulation of ABCA1 mRNA expression in human THP1 cells at 10 uM after 24 hrs by qPCR method relative to control; assay type: functional, cell-based; conditions: THP-1
# How it was run: (§1)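 THP-1 macrophages treated for 24 h with 10 μM compound, 10 μM pioglitazone or DMSO. Total RNA extracted and converted to cDNA; ABCA1 or ABCG1 measured by SYBR Green qPCR and expressed relative to 18S. Mean ± SD of four independent experiments; one-way ANOVA with Bonferroni test against DMSO.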
# [2] = Upregulation of ABCG1 mRNA expression in human THP1 cells at 10 uM after 24 hrs by qPCR method relative to control; assay type: functional, cell-based; conditions: THP-1; how it was run: as §1
structure (smiles),measurement,setting,value
CCc1ccc(CCOc2ccc(CC3SC(=O)NC3=O)cc2)nc1 (configuration not stated),Activity,[1],Active
same,Activity,[2],Active
